{"source": "ChEMBL document CHEMBL1128245", "about": "“Dual-acting thromboxane receptor antagonist/synthase inhibitors: synthesis and biological properties of [2-substituted-4-(3-pyridyl)-1,3-dioxan-5-yl] alkenoic acids” (J Med Chem, 1995)", "key": {"[1]": {"system": "Rattus norvegicus", "experiment": "Ex vivo […] (TXA2 synthase) inhibitory activity after 3 hr of oral dosing (3 mg/kg) in the rat", "format": "functional", "method_in_brief": "(§1)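 Rats (n = 6) gavaged, anesthetized, aortic blood taken at 1, 3 or 5 h after dosing. A blood aliquot was challenged with collagen and TXB2 measured by radioimmunoassay; expressed as % inhibition of TXA2 synthase (±SEM).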"}, "[2]": {"species_on_record": "Homo sapiens", "experiment": "In vitro inhibition of U-46,619-induced aggregation of unwashed human platelets.", "format": "functional", "method_in_brief": "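Citrated (3.2%) human venous blood spun at 200g for 10 min. Platelet-rich plasma aggregated with U46619 with or without several antagonist concentrations.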"}, "[3]": {"system": "Rattus norvegicus", "experiment": "Ex vivo […] (TXA2 synthase) inhibitory activity after 1 hr of oral dosing (3 mg/kg) in the rat", "format": "functional", "method_in_brief": "as §1"}, "[4]": {"system": "Canis familiaris", "experiment": "Ex vivo TXA2 ([…]) antagonist activity was determined for U-46,619 induced aggregation (dose ratio) after 24 hr of oral dosing (1 mg/kg) in the dog", "format": "functional, Canis lupus familiaris", "method_in_brief": "(§2)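 Dogs (n = 4) dosed orally, blood sampled at 2, 5, 8 and 24 h. Platelet-rich plasma aggregated with U46619 plus a predetermined threshold ADP concentration (about 0.4–1.2 × 10^-6 M), compared before vs after dosing to give a U46619 dose ratio. \">\" marks the maximum achievable ratio at top U46619 (1 × 10^-4 M).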"}, "[5]": {"system": "Canis familiaris", "experiment": "Ex vivo TXA2 ([…]) antagonist activity was determined for U-46,619 induced aggregation (dose ratio) after 24 hr of oral dosing (3 mg/kg) in the dog", "format": "functional, Canis lupus familiaris", "method_in_brief": "as §2"}, "[6]": {"system": "Rattus norvegicus", "experiment": "Ex vivo […] (TXA2 synthase) inhibitory activity after 3 hr of oral dosing (5 mg/kg) in the rat", "format": "functional", "method_in_brief": "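Conscious rats (n = 6) were gavaged with compound, then anesthetized, and blood was drawn from the abdominal aorta at 1, 3 and 5 h after dosing. A blood aliquot was stimulated with collagen and the TXB2 formed was measured by radioimmunoassay. Results are expressed as % inhibition of TXA2 synthase activity (±SEM).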"}, "[7]": {"system": "Canis familiaris", "experiment": "Ex vivo TXA2 ([…]) antagonist activity was determined for U-46,619 induced aggregation (dose ratio) after 2 hr of oral dosing (1 mg/kg) in the dog", "format": "functional, Canis lupus familiaris", "method_in_brief": "as §2"}, "[8]": {"system": "Canis familiaris", "experiment": "Ex vivo TXA2 ([…]) antagonist activity was determined for U-46,619 induced aggregation (dose ratio) after 5 hr of oral dosing (1 mg/kg) in the dog", "format": "functional, Canis lupus familiaris", "method_in_brief": "as §2"}, "[9]": {"system": "Canis familiaris", "experiment": "Ex vivo TXA2 ([…]) antagonist activity was determined for U-46,619 induced aggregation (dose ratio) after 8 hr of oral dosing (3 mg/kg) in the dog", "format": "functional, Canis lupus familiaris", "method_in_brief": "as §2"}, "[10]": {"system": "Rattus norvegicus", "experiment": "Ex vivo […] (TXA2 synthase) inhibitory activity after 3 hr of oral dosing (10 mg/kg) in the rat", "format": "functional", "method_in_brief": "as §1"}, "[11]": {"biological_target": "T1, Thromboxane-A synthase (Homo sapiens, UniProt P24557)", "T1 sequence (P24557 whole entry)": "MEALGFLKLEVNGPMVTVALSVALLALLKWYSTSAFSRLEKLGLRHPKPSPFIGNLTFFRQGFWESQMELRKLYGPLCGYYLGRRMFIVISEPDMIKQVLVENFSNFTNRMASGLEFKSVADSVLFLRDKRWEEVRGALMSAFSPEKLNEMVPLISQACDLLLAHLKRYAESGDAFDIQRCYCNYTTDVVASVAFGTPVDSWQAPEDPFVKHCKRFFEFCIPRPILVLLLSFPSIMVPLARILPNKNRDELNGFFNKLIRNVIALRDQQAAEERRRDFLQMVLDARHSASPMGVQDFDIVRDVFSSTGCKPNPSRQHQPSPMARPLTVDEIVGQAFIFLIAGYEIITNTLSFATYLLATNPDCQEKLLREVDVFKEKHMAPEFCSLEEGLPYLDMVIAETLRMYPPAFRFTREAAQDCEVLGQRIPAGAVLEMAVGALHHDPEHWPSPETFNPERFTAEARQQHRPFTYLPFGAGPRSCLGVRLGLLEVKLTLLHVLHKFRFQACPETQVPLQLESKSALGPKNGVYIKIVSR", "experiment": "In vitro Inhibition of thromboxane synthase from human blood platelet microsomes", "method_in_brief": "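Human blood platelet microsomes incubated with [1-14C]arachidonic acid with or without inhibitor. Conversion to labeled thromboxane B2 quantified radiochromatographically. n = 2.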"}, "[12]": {"system": "Rattus norvegicus", "experiment": "Ex vivo TXA2 ([…]) antagonist activity was determined for U-46,619 induced aggregation (dose ratio) after 1 hr of oral dosing (5 mg/kg) in the rat", "format": "functional", "method_in_brief": "(§3)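 Conscious rats (n = 6) dosed by oral gavage, then anesthetized and bled from the abdominal aorta at 1, 3 or 5 h. Platelet-rich plasma aggregated with U46619 before and after dosing to give a U46619 dose ratio. \">\" values mark the maximum dose ratio achievable at the top U46619 concentration (1 × 10^-4 M).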"}, "[13]": {"system": "Canis familiaris", "experiment": "Ex vivo TXA2 ([…]) antagonist activity was determined for U-46,619 induced aggregation (dose ratio) after 2 hr of oral dosing (10 mg/kg) in the dog", "format": "functional, Canis lupus familiaris", "method_in_brief": "as §2"}, "[14]": {"system": "Rattus norvegicus", "experiment": "Ex vivo TXA2 ([…]) antagonist activity was determined for U-46,619 induced aggregation (dose ratio) after 5 hr of oral dosing (3 mg/kg) in the rat", "format": "functional", "method_in_brief": "as §3"}, "[15]": {"system": "Rattus norvegicus", "experiment": "Ex vivo TXA2 ([…]) antagonist activity was determined for U-46,619 induced aggregation (dose ratio) after 1 hr of oral dosing (3 mg/kg) in the rat", "format": "functional", "method_in_brief": "as §3"}, "[16]": {"system": "Rattus norvegicus", "experiment": "Ex vivo TXA2 ([…]) antagonist activity was determined for U-46,619 induced aggregation (dose ratio) after 1 hr of oral dosing (1 mg/kg) in the rat", "format": "functional", "method_in_brief": "as §3"}, "[17]": {"system": "Rattus norvegicus", "experiment": "Ex vivo […] (TXA2 synthase) inhibitory activity after 5 hr of oral dosing (3 mg/kg) in the rat", "format": "functional", "method_in_brief": "as §1"}, "[18]": {"system": "Canis familiaris", "experiment": "Ex vivo TXA2 ([…]) antagonist activity was determined for U-46,619 induced aggregation (dose ratio) after 5 hr of oral dosing (10 mg/kg) in the dog", "format": "functional, Canis lupus familiaris", "method_in_brief": "as §2"}, "[19]": {"system": "Rattus norvegicus", "experiment": "Ex vivo […] (TXA2 synthase) inhibitory activity after 5 hr of oral dosing (10 mg/kg) in the rat", "format": "functional", "method_in_brief": "as §1"}, "[20]": {"system": "Canis familiaris", "experiment": "Ex vivo TXA2 ([…]) antagonist activity was determined for U-46,619 induced aggregation (dose ratio) after 8 hr of oral dosing (10 mg/kg) in the dog", "format": "functional, Canis lupus familiaris", "method_in_brief": "as §2"}, "[21]": {"system": "Rattus norvegicus", "experiment": "Ex vivo TXA2 ([…]) antagonist activity was determined for U-46,619 induced aggregation (dose ratio) after 5 hr of oral dosing (10 mg/kg) in the rat", "format": "functional", "method_in_brief": "as §3"}, "[22]": {"system": "Rattus norvegicus", "experiment": "Ex vivo TXA2 ([…]) antagonist activity was determined for U-46,619 induced aggregation (dose ratio) after 3 hr of oral dosing (10 mg/kg) in the rat", "format": "functional", "method_in_brief": "as §3"}, "[23]": {"system": "Canis familiaris", "experiment": "Ex vivo TXA2 ([…]) antagonist activity was determined for U-46,619 induced aggregation (dose ratio) after 2 hr of oral dosing (3 mg/kg) in the dog", "format": "functional, Canis lupus familiaris", "method_in_brief": "as §2"}, "[24]": {"system": "Rattus norvegicus", "experiment": "Ex vivo […] (TXA2 synthase) inhibitory activity after 5 hr of oral dosing (5 mg/kg) in the rat", "format": "functional", "method_in_brief": "as §1"}, "[25]": {"system": "Canis familiaris", "experiment": "Ex vivo TXA2 ([…]) antagonist activity was determined for U-46,619 induced aggregation (dose ratio) after 5 hr of oral dosing (3 mg/kg) in the dog", "format": "functional, Canis lupus familiaris", "method_in_brief": "as §2"}}, "data": [{"smiles": "Cc1ccc(OC(C)(C)C2OCC(C/C=C\\CCC(=O)O)C(c3cccnc3)O2)c([N+](=O)[O-])c1", "note": "(stereo in doubt; 7x)", "values": [{"measurement": "Inhibition", "setting": "[1]", "value": 82.5, "unit": "%"}, {"measurement": "pA2", "setting": "[2]", "value": 8.43}, {"measurement": "Inhibition", "setting": "[3]", "value": 90.8, "unit": "%"}, {"measurement": "Antagonist activity", "setting": "[4]", "value": ">1.4"}, {"measurement": "Antagonist activity", "setting": "[5]", "value": ">281"}, {"measurement": "Inhibition", "setting": "[6]", "value": 89.2, "unit": "%"}, {"measurement": "Antagonist activity", "setting": "[7]", "value": ">506"}, {"measurement": "Antagonist activity", "setting": "[8]", "value": ">506"}, {"measurement": "Antagonist activity", "setting": "[9]", "value": ">321"}, {"measurement": "Inhibition", "setting": "[10]", "value": 93.9, "unit": "%"}, {"measurement": "IC50", "setting": "[11]", "value": 19, "unit": "nM"}, {"measurement": "Antagonist activity", "setting": "[12]", "value": ">60"}, {"measurement": "Antagonist activity", "setting": "[13]", "value": ">522"}, {"measurement": "Antagonist activity", "setting": "[14]", "value": ">21"}, {"measurement": "Antagonist activity", "setting": "[15]", "value": ">34"}, {"measurement": "Antagonist activity", "setting": "[16]", "value": ">21"}, {"measurement": "Inhibition", "setting": "[17]", "value": 68.3, "unit": "%"}, {"measurement": "Antagonist activity", "setting": "[18]", "value": ">522"}, {"measurement": "Inhibition", "setting": "[19]", "value": 89, "unit": "%"}, {"measurement": "Antagonist activity", "setting": "[20]", "value": ">522"}, {"measurement": "Antagonist activity", "setting": "[21]", "value": ">92"}, {"measurement": "Antagonist activity", "setting": "[22]", "value": ">71"}, {"measurement": "Antagonist activity", "setting": "[23]", "value": ">321"}, {"measurement": "Inhibition", "setting": "[24]", "value": 79.3, "unit": "%"}, {"measurement": "Antagonist activity", "setting": "[25]", "value": ">321"}]}]}
